Results from ChEMBL document CHEMBL5335771, “Thioxanthenone-based derivatives as multitarget therapeutic leads for Alzheimer's disease” (Eur J Med Chem, 2023).

How the values were obtained:
[1] = target: T1, Microtubule-associated protein tau (Homo sapiens, UniProt P10636); assay: Inhibition of tau (unknown origin) aggregation expressed in Escherichia coli BL21 (DE3) at 10 uM relative to control
How it was run: (§1)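 E. coli BL21(DE3) carrying pTARA (T7 RNA polymerase under PBAD) and pRKT42 (four-repeat tau) grown at 37 °C in M9 with 0.5% glucose, antibiotics and 250 μM ThS to OD600 0.6. […] ThS fluorescence ex 430/em 485 nm, normalized to tau-expressing cells (100%) and non-expressing cells (0%); OD600 checked for growth.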
Target sequence in this assay (P10636 whole entry): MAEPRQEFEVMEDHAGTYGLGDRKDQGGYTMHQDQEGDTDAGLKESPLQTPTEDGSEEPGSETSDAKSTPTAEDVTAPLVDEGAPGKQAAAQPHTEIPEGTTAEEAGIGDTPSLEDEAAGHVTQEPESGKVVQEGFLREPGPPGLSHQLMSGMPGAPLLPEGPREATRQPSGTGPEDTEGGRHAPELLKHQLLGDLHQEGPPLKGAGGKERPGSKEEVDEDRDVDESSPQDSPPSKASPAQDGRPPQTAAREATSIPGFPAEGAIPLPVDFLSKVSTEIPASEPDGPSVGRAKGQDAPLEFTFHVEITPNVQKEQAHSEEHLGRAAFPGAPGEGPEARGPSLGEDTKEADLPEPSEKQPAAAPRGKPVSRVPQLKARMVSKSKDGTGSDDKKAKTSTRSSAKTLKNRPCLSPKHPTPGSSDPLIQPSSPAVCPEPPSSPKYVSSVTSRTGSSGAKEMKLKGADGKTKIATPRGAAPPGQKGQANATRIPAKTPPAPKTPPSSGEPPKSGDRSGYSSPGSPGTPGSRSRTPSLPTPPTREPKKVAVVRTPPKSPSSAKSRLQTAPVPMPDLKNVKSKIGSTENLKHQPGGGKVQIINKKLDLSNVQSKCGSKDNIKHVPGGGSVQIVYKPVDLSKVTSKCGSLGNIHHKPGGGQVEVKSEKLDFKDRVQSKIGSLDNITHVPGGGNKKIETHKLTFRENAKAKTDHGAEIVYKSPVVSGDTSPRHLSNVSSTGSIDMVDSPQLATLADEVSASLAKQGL

[2] = target: T2, Amyloid-beta precursor protein (Homo sapiens, UniProt P05067); assay: Inhibition of amyloid beta 40 peptide (unknown origin) aggregation incubated for 2 hr by ThT fluorescence based spectrofluorimetric analysis
How it was run: (§2)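 Aβ40 peptide aggregation enhanced with 2% HFIP; thioflavin T fluorescence read-out; run in triplicate.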

[3] = Cytotoxicity against mouse brain Primary embryonic cortical cell assessed as cell death at 2.5 uM incubated for 1 hr by propidium iodide dye based spectrofluorometric analysis relative to control; format: toxicity
How it was run: (§3)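 Primary cortical cultures from E16.5 mouse embryo brains, trypsinized, plated on poly-D-lysine, grown in Neurobasal with glutamine, glucose, 5% horse serum and B27; compounds added at 4 DIV. Propidium iodide 30 μM; baseline F1 read 1 h after PI; ex 530/em 645 nm. Fmax after digitonin permeabilization. % death = 100×(Fn−F1)/(Fmax−F1); mean of three independent experiments.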

[4] = Cytotoxicity against mouse brain Primary embryonic cortical cell assessed as cell death at 2.5 uM incubated for 2 hrs by propidium iodide dye based spectrofluorometric analysis relative to control; format: toxicity; how it was run: as §3
[5] = Cytotoxicity against mouse brain Primary embryonic cortical cell assessed as cell death at 2.5 uM incubated for 3 hrs by propidium iodide dye based spectrofluorometric analysis relative to control; format: toxicity; how it was run: as §3
[6] = Cytotoxicity against mouse brain Primary embryonic cortical cell assessed as cell death at 2.5 uM incubated for 4 hrs by propidium iodide dye based spectrofluorometric analysis relative to control; format: toxicity; how it was run: as §3
[7] = Cytotoxicity against mouse brain Primary embryonic cortical cell assessed as cell death at 2.5 uM incubated for 5 hrs by propidium iodide dye based spectrofluorometric analysis relative to control; format: toxicity; how it was run: as §3
[8] = Cytotoxicity against mouse brain Primary embryonic cortical cell assessed as cell death at 2.5 uM incubated for 6 hrs by propidium iodide dye based spectrofluorometric analysis relative to control; format: toxicity; how it was run: as §3
[9] = Cytotoxicity against mouse brain Primary embryonic cortical cell assessed as cell death at 2.5 uM incubated for 24 hrs by propidium iodide dye based spectrofluorometric analysis relative to control; format: toxicity; how it was run: as §3
[10] = Cytotoxicity against mouse brain Primary embryonic cortical cell assessed as cell death at 2.5 uM incubated for 48 hrs by propidium iodide dye based spectrofluorometric analysis relative to control; format: toxicity; how it was run: as §3
[11] = Cytotoxicity against mouse brain Primary embryonic cortical cell assessed as cell death at 2.5 uM incubated for 72 hrs by propidium iodide dye based spectrofluorometric analysis relative to control; format: toxicity; how it was run: as §3
[12] = Cytotoxicity against mouse brain Primary embryonic cortical cell assessed as cell death at 5 uM incubated for 1 hr by propidium iodide dye based spectrofluorometric analysis relative to control; format: toxicity; how it was run: as §3
[13] = Cytotoxicity against mouse brain Primary embryonic cortical cell assessed as cell death at 5 uM incubated for 2 hrs by propidium iodide dye based spectrofluorometric analysis relative to control; format: toxicity; how it was run: as §3
[14] = Cytotoxicity against mouse brain Primary embryonic cortical cell assessed as cell death at 5 uM incubated for 3 hrs by propidium iodide dye based spectrofluorometric analysis relative to control; format: toxicity; how it was run: as §3
[15] = Cytotoxicity against mouse brain Primary embryonic cortical cell assessed as cell death at 5 uM incubated for 4 hrs by propidium iodide dye based spectrofluorometric analysis relative to control; format: toxicity; how it was run: as §3
[16] = Cytotoxicity against mouse brain Primary embryonic cortical cell assessed as cell death at 5 uM incubated for 5 hrs by propidium iodide dye based spectrofluorometric analysis relative to control; format: toxicity; how it was run: as §3
[17] = Cytotoxicity against mouse brain Primary embryonic cortical cell assessed as cell death at 5 uM incubated for 6 hrs by propidium iodide dye based spectrofluorometric analysis relative to control; format: toxicity; how it was run: as §3
[18] = Cytotoxicity against mouse brain Primary embryonic cortical cell assessed as cell death at 5 uM incubated for 24 hrs by propidium iodide dye based spectrofluorometric analysis relative to control; format: toxicity; how it was run: as §3
[19] = Cytotoxicity against mouse brain Primary embryonic cortical cell assessed as cell death at 5 uM incubated for 48 hrs by propidium iodide dye based spectrofluorometric analysis relative to control; format: toxicity; how it was run: as §3
[20] = Cytotoxicity against mouse brain Primary embryonic cortical cell assessed as cell death at 5 uM incubated for 72 hrs by propidium iodide dye based spectrofluorometric analysis relative to control; format: toxicity; how it was run: as §3
[21] = Cytotoxicity against mouse brain Primary embryonic cortical cell assessed as cell death at 10 uM incubated for 1 hr by propidium iodide dye based spectrofluorometric analysis relative to control; format: toxicity; how it was run: as §3
[22] = Cytotoxicity against mouse brain Primary embryonic cortical cell assessed as cell death at 10 uM incubated for 2 hrs by propidium iodide dye based spectrofluorometric analysis relative to control; format: toxicity; how it was run: as §3
[23] = Cytotoxicity against mouse brain Primary embryonic cortical cell assessed as cell death at 10 uM incubated for 3 hrs by propidium iodide dye based spectrofluorometric analysis relative to control; format: toxicity; how it was run: as §3
[24] = Cytotoxicity against mouse brain Primary embryonic cortical cell assessed as cell death at 10 uM incubated for 4 hrs by propidium iodide dye based spectrofluorometric analysis relative to control; format: toxicity; how it was run: as §3
[25] = Cytotoxicity against mouse brain Primary embryonic cortical cell assessed as cell death at 10 uM incubated for 5 hrs by propidium iodide dye based spectrofluorometric analysis relative to control; format: toxicity; how it was run: as §3
[26] = Cytotoxicity against mouse brain Primary embryonic cortical cell assessed as cell death at 10 uM incubated for 6 hrs by propidium iodide dye based spectrofluorometric analysis relative to control; format: toxicity; how it was run: as §3
[27] = Cytotoxicity against mouse brain Primary embryonic cortical cell assessed as cell death at 10 uM incubated for 24 hrs by propidium iodide dye based spectrofluorometric analysis relative to control; format: toxicity; how it was run: as §3
[28] = Cytotoxicity against mouse brain Primary embryonic cortical cell assessed as cell death at 10 uM incubated for 48 hrs by propidium iodide dye based spectrofluorometric analysis relative to control; format: toxicity; how it was run: as §3
[29] = Cytotoxicity against mouse brain Primary embryonic cortical cell assessed as cell death at 10 uM incubated for 72 hrs by propidium iodide dye based spectrofluorometric analysis relative to control; format: toxicity; how it was run: as §3
[30] = Cytotoxicity against mouse brain Primary embryonic cortical cell assessed as cell death at 30 uM incubated for 1 hr by propidium iodide dye based spectrofluorometric analysis relative to control; format: toxicity; how it was run: as §3
[31] = Cytotoxicity against mouse brain Primary embryonic cortical cell assessed as cell death at 30 uM incubated for 2 hrs by propidium iodide dye based spectrofluorometric analysis relative to control; format: toxicity; how it was run: as §3
[32] = Cytotoxicity against mouse brain Primary embryonic cortical cell assessed as cell death at 30 uM incubated for 3 hrs by propidium iodide dye based spectrofluorometric analysis relative to control; format: toxicity; how it was run: as §3
[33] = Cytotoxicity against mouse brain Primary embryonic cortical cell assessed as cell death at 30 uM incubated for 4 hrs by propidium iodide dye based spectrofluorometric analysis relative to control; format: toxicity; how it was run: as §3
[34] = Cytotoxicity against mouse brain Primary embryonic cortical cell assessed as cell death at 30 uM incubated for 5 hrs by propidium iodide dye based spectrofluorometric analysis relative to control; format: toxicity; how it was run: as §3
[35] = Cytotoxicity against mouse brain Primary embryonic cortical cell assessed as cell death at 30 uM incubated for 6 hrs by propidium iodide dye based spectrofluorometric analysis relative to control; format: toxicity; how it was run: as §3
[36] = Cytotoxicity against mouse brain Primary embryonic cortical cell assessed as cell death at 30 uM incubated for 24 hrs by propidium iodide dye based spectrofluorometric analysis relative to control; format: toxicity; how it was run: as §3
[37] = Cytotoxicity against mouse brain Primary embryonic cortical cell assessed as cell death at 30 uM incubated for 48 hrs by propidium iodide dye based spectrofluorometric analysis relative to control; format: toxicity; how it was run: as §3
[38] = Cytotoxicity against mouse brain Primary embryonic cortical cell assessed as cell death at 30 uM incubated for 72 hrs by propidium iodide dye based spectrofluorometric analysis relative to control; format: toxicity; how it was run: as §3
[39] = Cytotoxicity against green monkey Vero 76 cells incubated for 48 to 96 hrs by crystal violet staining assay; format: toxicity, cell-based; conditions: green monkey (Chlorocebus sabaeus)
[40] = target: T1, Microtubule-associated protein tau; assay: Inhibition of tau (unknown origin) aggregation expressed in Escherichia coli BL21 (DE3); how it was run: as §1
Target sequence in this assay (P10636 whole entry): as above

[41] = target: T2, Amyloid-beta precursor protein; assay: Inhibition of amyloid beta 40 peptide (unknown origin) aggregation at 100 uM incubated for 2 hr by ThT fluorescence based spectrofluorimetric analysis relative to control; how it was run: as §2
[42] = Cytotoxicity against human SH-SY5Y cells incubated for 24 hrs by MTT assay; format: toxicity, cell-based
[43] = Cytotoxicity against rat Primary cerebellar granule neuron assessed as cell viability at 10 uM relative to control; format: toxicity, cell-based, Cerebellar granule neurone; conditions: primary cerebellar granule neurons, read-out: Activity
[44] = target: T1, Microtubule-associated protein tau; assay: Inhibition of PHF6 peptide (unknown origin) aggregation at 10 uM measured after 3 hrs by thioflavin T fluorescence based fluorimetric analysis relative to control
Target sequence in this assay (P10636 whole entry, looked up): as the sequence (P10636 whole entry) above

T2 sequence (P05067 whole entry): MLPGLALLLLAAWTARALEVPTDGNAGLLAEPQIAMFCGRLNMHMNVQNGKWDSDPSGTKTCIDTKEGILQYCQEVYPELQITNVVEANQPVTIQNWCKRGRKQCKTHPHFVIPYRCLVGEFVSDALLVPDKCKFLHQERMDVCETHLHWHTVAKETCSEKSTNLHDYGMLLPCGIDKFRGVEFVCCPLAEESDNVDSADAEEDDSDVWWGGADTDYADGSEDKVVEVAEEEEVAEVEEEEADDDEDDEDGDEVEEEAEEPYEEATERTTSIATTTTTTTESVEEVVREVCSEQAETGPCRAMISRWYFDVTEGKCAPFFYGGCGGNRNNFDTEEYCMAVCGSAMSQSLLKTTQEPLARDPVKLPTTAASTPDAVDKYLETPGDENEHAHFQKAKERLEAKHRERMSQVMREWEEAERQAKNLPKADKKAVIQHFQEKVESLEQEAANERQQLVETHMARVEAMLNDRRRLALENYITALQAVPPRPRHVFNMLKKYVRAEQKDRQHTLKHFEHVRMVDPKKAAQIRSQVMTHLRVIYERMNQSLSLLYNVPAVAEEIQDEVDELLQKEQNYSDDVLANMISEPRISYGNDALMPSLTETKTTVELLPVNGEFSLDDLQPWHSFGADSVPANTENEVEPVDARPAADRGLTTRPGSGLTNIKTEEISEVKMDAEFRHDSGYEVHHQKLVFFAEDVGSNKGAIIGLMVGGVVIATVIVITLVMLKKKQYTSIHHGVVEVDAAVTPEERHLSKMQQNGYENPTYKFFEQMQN

**Q.** With O=c1c2ccccc2sc2c([N+](=O)[O-])ccc(NCCC[C@@H]3CCCN4CCCC[C@H]34)c12 as the compound, how does the inhibition [1] read?
**A.** Its inhibition is 22%.

**Q.** And the IC50 [2]?
**A.** The IC50 was 13 µM.

**Q.** And the Activity [3]?
**A.** Its Activity is 0.3%.

**Q.** What about the Activity [4] of the same compound?
**A.** The Activity was 3.1%.

**Q.** And the Activity [5]?
**A.** The Activity was 3.7%.

**Q.** What about the Activity [6] of the same compound?
**A.** Its Activity is 4.7%.

**Q.** What about the Activity [7] of the same compound?
**A.** The Activity was 5.2%.

**Q.** And the Activity [8]?
**A.** Its Activity is 5.2%.

**Q.** And the Activity [9]?
**A.** The Activity was 85.5%.

**Q.** And the Activity [10]?
**A.** The Activity was 83.3%.

**Q.** What about the Activity [11] of the same compound?
**A.** The Activity was 79.6%.

**Q.** And the Activity [12]?
**A.** Its Activity is 1.6%.

**Q.** What about the Activity [13] of the same compound?
**A.** The Activity was 2.9%.

**Q.** What about the Activity [14] of the same compound?
**A.** Its Activity is 5%.

**Q.** And the Activity [15]?
**A.** Its Activity is 4.3%.

**Q.** And the Activity [16]?
**A.** Its Activity is 6.6%.

**Q.** What about the Activity [17] of the same compound?
**A.** Its Activity is 5.7%.

**Q.** What about the Activity [18] of the same compound?
**A.** Its Activity is 77%.

**Q.** And the Activity [19]?
**A.** Its Activity is 72.4%.

**Q.** And the Activity [20]?
**A.** The Activity was 79.4%.

**Q.** What about the Activity [21] of the same compound?
**A.** The Activity was -3.1%.

**Q.** What about the Activity [22] of the same compound?
**A.** The Activity was 1.7%.

**Q.** What about the Activity [23] of the same compound?
**A.** The Activity was 6.4%.

**Q.** What about the Activity [24] of the same compound?
**A.** Its Activity is 16.2%.

**Q.** What about the Activity [25] of the same compound?
**A.** The Activity was 31%.

**Q.** And the Activity [26]?
**A.** The Activity was 35.9%.

**Q.** And the Activity [27]?
**A.** Its Activity is 86.1%.

**Q.** What about the Activity [28] of the same compound?
**A.** The Activity was 79.1%.

**Q.** And the Activity [29]?
**A.** Its Activity is 74.8%.

**Q.** And the Activity [30]?
**A.** Its Activity is 11.6%.

**Q.** What about the Activity [31] of the same compound?
**A.** Its Activity is 19.1%.

**Q.** And the Activity [32]?
**A.** Its Activity is 29.7%.

**Q.** And the Activity [33]?
**A.** The Activity was 42%.

**Q.** What about the Activity [34] of the same compound?
**A.** Its Activity is 51%.

**Q.** And the Activity [35]?
**A.** The Activity was 54.3%.

**Q.** What about the Activity [36] of the same compound?
**A.** The Activity was 82.1%.

**Q.** What about the Activity [37] of the same compound?
**A.** The Activity was 82.9%.

**Q.** And the Activity [38]?
**A.** The Activity was 80.8%.

**Q.** Which IC50 [2] does the source give for Cc1ccc(NC[C@@H]2CCCN3CCCC[C@H]23)c2c(=O)c3ccccc3sc12 here?
**A.** Its IC50 is 28 µM.

**Q.** And the IC50 [39]?
**A.** Its IC50 is 12.4 µM.

**Q.** For CCN(CC)CCCNc1ccc(C)c2oc3ccccc3c(=O)c12, which IC50 [40] is on record?
**A.** The IC50 was 16 µM.

**Q.** And the inhibition [41]?
**A.** Its inhibition is 55%.

**Q.** Which IC50 [40] does the source give for Cc1ccc(NCC[C@@H]2CCCN3CCCC[C@H]23)c2c(=O)c3ccccc3sc12 here?
**A.** The IC50 was 46 µM.

**Q.** And the IC50 [39]?
**A.** The IC50 was 12.4 µM.

**Q.** And the IC50 at 24 h [42]?
**A.** The IC50 at 24 h was 7.22 µM.

**Q.** What about the viability at 10 µM [43] of the same compound?
**A.** The viability at 10 µM was 78%.

**Q.** And the inhibition [44]?
**A.** Its inhibition is > 80%.

**Q.** Which IC50 [40] does the source give for CCN(CC)CCNc1ccc(C)c2sc3ccccc3c(=O)c12 [LUCANTHONE] here?
**A.** Its IC50 is 10.9 µM.

**Q.** And the IC50 [2]?
**A.** Its IC50 is 24 µM.

**Q.** What about the IC50 [39] of the same compound?
**A.** Its IC50 is 12.4 µM.
